Data published in PubChem BioAssay.
Inconclusive results are not listed.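 How the source made its calls, unless noted: active means cell viability at or below a set limit in both duplicate runs, the limit being the all-compound median minus 4 SD (cut at about 23% in these data, passing the limit was not always enough); inconclusive means no clear call, values can overlap the other calls; inactive means the rest.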

Experiments:
[1] = S. cerevisiae growth inhibition in permissive medium (OD615), pilot counter-assay for S. cerevisiae lifespan shortening project, permissive growth control (AID 705;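 active means growth inhibition above 25% in both replicates, a cutoff set 3 SD above the mean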); details: OD615, 24 h, at 10 µM, stronger effect = higher value
Procedure, shortened: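 assay system = Saccharomyces cerevisiae strain carrying genetically modified DeaD replicative-lifespan system | technique = absorbance (optical density) at 615 nm | buffer or medium = permissive raffinose/galactose medium | timing = cells pre-grown 4 h, then 24 h compound exposure, 30 °C humidified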

[2] = S. cerevisiae growth inhibition in restrictive medium, OD615, pilot screen, restrictive growth control, yeast lifespan reduction project (AID 706;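 active means growth inhibition above a set limit, 3 SD over mean compound inhibition, in both replicates, cut at about 43% in these data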;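 further: modified DeaD lifespan yeast strain shifted to restrictive glucose medium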); details: OD615, 48 h, at 10 µM, stronger effect = higher value
Procedure, shortened: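 System: modified S. cerevisiae. Buffer or medium: CSMM-D glucose medium. Incubation: 4 h pre-growth plus 48 h compound exposure, 30 °C. Detection: absorbance (optical density) measured at 615 nm.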

[3] = doxorubicin toxicity protection in MRP-1 cells – H69AR cells, CellTiter-Glo, duplicate, MRP-1 activator project, pilot screen (AID 807;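 active means viability increase at or above a cutoff of the median across tested compounds plus 3 SD, cut at about 8.5% in these data, passing the limit was not always enough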;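 further: compound pretreatment 18-22 h then 72 h combined with doxorubicin; 0% = doxorubicin alone and 100% = vehicle without doxorubicin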); details: H69AR viability with doxorubicin, CellTiter-Glo luminescence; at 10 µM; stronger effect = higher value
[4] = viability of HCT116 without oncogenic beta-catenin – human colon tumor cells, pilot screen (AID 823); details: HCT116 beta-catenin knockout viability, CellTiter-Glo, 60 h; at 10 µM; stronger effect = lower value;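 further: 0% = wells killed by 20 µM Hyamine and 100% = untreated DMSO cell wells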
[5] = viability of PTEN-null HCT116 cells – cell-based, HCT116 clonal line, CellTiter-Glo, pilot screen (AID 824;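 active means viability at or below 27.92% in each of two runs, the all-compound median minus 4 SD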;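 further: 0% = 20 µM Hyamine control and 100% = vehicle cell control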); details: HCT116 PTEN-deleted viability, 60 h, at 10 µM, stronger effect = lower value
[6] = RAM pathway blockade in budding yeast – dse1pr::URA3 reporter, 5-FOA selection, pilot screen (AID 869;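 active means inhibition over a set limit, the all-compound mean plus 3 SD, in both replicate runs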;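 further: 0% = DMSO wells with no growth and 100% = 10 µM 1-NA-PP1 with full growth; RAM network block rescues cells from 5-FOA so hits raise OD615 growth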); details: S. cerevisiae dse1pr::URA3 5-FOA growth, OD615, 2 d; at 10 µM; stronger effect = higher value; strain carries analog-sensitive mutant Cbk1 kinase
[7] = RAM signaling pathway blockade in yeast – S. cerevisiae, Pdr1DBD-CYC8 efflux-inhibited sensitized strain, primary screen (AID 1298;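 active means RAM network inhibition above 8.4% in each of two replicates, 3 SD over the compound average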;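 further: 0% = DMSO untreated cells without growth and 100% = 10 µM 1-NA-PP1 full growth; higher means more yeast growth rescued from 5-FOA killing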); details: S. cerevisiae cbk1-as DSE1-URA3 strain, 5-FOA growth OD615, 2 d; at 50 µM; stronger effect = higher value

CCCn1c(CN(Cc2ccccc2)Cc2ccccc2)nc2c1c(=O)n(C)c(=O)n2C
inactive: growth inhibition [1] -1.94% | growth inhibition [2] -8.84% | viability increase [3] 0.21% | viability [4] 69.2% | viability [5] 59.7% | inhibition [6] 1.22% | RAM network inhibition [7] 8.87%

COc1ccccc1NC(=O)C1C2C=CC3(CN(Cc4cccnc4)C(=O)C13)O2 (configuration not stated)
inactive: growth inhibition [1] 6% | growth inhibition [2] 4.22% | viability increase [3] 0.16% | viability [4] 98.2% | viability [5] 103% | inhibition [6] -0.25% | RAM network inhibition [7] -0.51%

Cc1ccccc1-n1nc(-c2ccc(N)cc2)cc1N
inactive: growth inhibition [1] 3.39% | growth inhibition [2] 2.1% | viability increase [3] -2.52% | viability [4] 101% | viability [5] 94.7% | inhibition [6] 0.8% | RAM network inhibition [7] 2.8%

Cc1ccc(CNC(=O)c2cc3c(-c4ccc(Cl)cc4)nn(C)c3s2)o1
inactive: growth inhibition [1] -7.97% | growth inhibition [2] -5.61% | viability increase [3] -6.4% | viability [4] 53.9% | viability [5] 48.7% | inhibition [6] 3.25% | RAM network inhibition [7] 2.13%

CNC(=O)c1ccc(-c2sc3nc(N4CCOCC4)c4c(c3c2N)CCCC4)o1
inactive: growth inhibition [1] 0.875% | growth inhibition [2] 17.2% | viability increase [3] -7.88% | viability [4] 39.6% | inhibition [6] -0.54% | RAM network inhibition [7] 5.11%

CCOC(=O)N1CCN(c2nc(SC)nc3sc4c(c23)CC(C)(C)OC4)CC1
inactive: growth inhibition [1] 2.38% | growth inhibition [2] -0.985% | viability increase [3] -5.82% | viability [4] 87.5% | inhibition [6] 0.54% | RAM network inhibition [7] 9.5%

Clc1ccc(Sc2oc(/C=N/n3cnnc3)cc2Br)cc1
inactive: growth inhibition [1] -0.475% | growth inhibition [2] 22.4% | viability increase [3] -8.12% | viability [4] 27.6% | viability [5] 50.5% | inhibition [6] 0.36% | RAM network inhibition [7] 1.69%

CCCCNC(=O)c1ccc(NC(=O)C2CCCO2)cc1 (configuration not stated)
inactive: growth inhibition [1] -3.29% | growth inhibition [2] -3.53% | viability increase [3] -0.44% | viability [4] 96.5% | inhibition [6] 1.81% | RAM network inhibition [7] 3.01%

Cc1sc(NC(=O)CCCC(=O)O)c(C#N)c1C
inactive: growth inhibition [1] -0.59% | growth inhibition [2] 16.8% | viability increase [3] -1.9% | viability [4] 99.4% | viability [5] 99% | inhibition [6] 1.27% | RAM network inhibition [7] 3.31%

COc1ccc(-c2nc(N3CCOCC3)nc3n[nH]c(N)c23)cc1
inactive: growth inhibition [1] -5.32% | growth inhibition [2] 14.9% | viability increase [3] -6.84% | viability [4] 74.7% | inhibition [6] 0.26% | RAM network inhibition [7] 3.37%

COc1cc(C2NC(=O)NC(C)=C2C(=O)OC2CCCCC2)cc(Br)c1O (configuration not stated)
inactive: growth inhibition [1] -9.15% | growth inhibition [2] -9.77% | viability increase [3] 0.18% | viability [4] 82.1% | viability [5] 77.3% | inhibition [6] 0.33% | RAM network inhibition [7] 8.82%

COc1ccccc1-n1c(SC)nc(O)cc1=O
inactive: growth inhibition [1] 1.24% | growth inhibition [2] -7.61% | viability increase [3] 0.84% | viability [4] 105% | viability [5] 99% | inhibition [6] 2.01% | RAM network inhibition [7] 4.2%

C=C(C)Cn1c(CCCNC(=O)CCC)nc2ccccc21
inactive: growth inhibition [1] -14.9% | growth inhibition [2] 7.12% | viability increase [3] -0.37% | viability [4] 94.7% | inhibition [6] -0.295% | RAM network inhibition [7] 1.57%

C=CCN(c1ccccc1)S(=O)(=O)c1ccc2c(c1)oc(=O)n2C
inactive: growth inhibition [1] -15.1% | growth inhibition [2] -18.7% | viability increase [3] -2.65% | viability [4] 98.7% | viability [5] 87.6% | inhibition [6] 2.14% | RAM network inhibition [7] 3.12%

O=C(NCCC1=CCCCC1)C1CCCN(S(=O)(=O)c2cccc3cccnc23)C1 (configuration not stated)
inactive: growth inhibition [1] -14.8% | growth inhibition [2] -12.7% | viability increase [3] -1.42% | viability [4] 89% | viability [5] 80.6% | inhibition [6] 2.14% | RAM network inhibition [7] 5.84%

O=C(Nc1ccc(Br)cc1)c1cnccn1
inactive: growth inhibition [1] -12.7% | growth inhibition [2] -21.8% | viability increase [3] -0.6% | viability [4] 98.1% | viability [5] 94.4% | inhibition [6] 1.59% | RAM network inhibition [7] 4.87%

COC(=O)c1coc(-c2ccc(C)cc2)c1C(=O)OC
inactive: growth inhibition [1] -4.24% | growth inhibition [2] 2% | viability increase [3] 0.08% | viability [4] 88.6% | viability [5] 95.9% | inhibition [6] 0.11% | RAM network inhibition [7] 3.96%

CCOC(=O)N1CCN(C(=O)CNS(=O)(=O)c2cccs2)CC1
inactive: growth inhibition [1] 7.6% | growth inhibition [2] 1.46% | viability increase [3] -2.69% | viability [4] 93.3% | inhibition [6] 0.785% | RAM network inhibition [7] 2.76%

CCN(CC)S(=O)(=O)c1ccc(C(=O)OCC(=O)N2CCN(C(=O)c3ccco3)CC2)cc1
inactive: growth inhibition [1] -8.4% | growth inhibition [2] -3.91% | viability increase [3] 0.34% | viability [4] 89.7% | viability [5] 93.6% | inhibition [6] 1.86% | RAM network inhibition [7] 1.24%

O=C(c1ccccc1S(=O)(=O)NCc1ccccc1)N1CCCC1
inactive: growth inhibition [1] -12% | growth inhibition [2] -20.3% | viability increase [3] -0.09% | viability [4] 110% | viability [5] 98% | inhibition [6] 1.66% | RAM network inhibition [7] 3.93%

CCCCC(=O)Nc1nc2ccc3nc(C)sc3c2s1
inactive: growth inhibition [1] -25.8% | growth inhibition [2] -2.65% | viability increase [3] -0.78% | viability [4] 81.3% | viability [5] 87.2% | inhibition [6] 2.27% | RAM network inhibition [7] 0.32%

Cc1cc(C)n(-c2cc(=O)n(C)c(=O)n2C)n1
inactive: growth inhibition [1] 1.39% | growth inhibition [2] -9.85% | viability increase [3] -2.96% | viability [4] 92.3% | inhibition [6] 0.755% | RAM network inhibition [7] 4.35%

CC(C)Sc1nc(NCc2ccco2)c2c3c(sc2n1)COC(C)(C)C3
inactive: growth inhibition [1] 3.17% | growth inhibition [2] 22.4% | viability increase [3] -8.23% | viability [4] 56% | inhibition [6] -0.26% | RAM network inhibition [7] 7.33%

CCO/C=N/c1c(C#N)c(CC#N)nn1-c1ccccc1
inactive: growth inhibition [1] -13.5% | growth inhibition [2] 2.31% | viability increase [3] -1.36% | viability [4] 94.6% | inhibition [6] 2.31% | RAM network inhibition [7] 1.41%

CCOC(=O)Nc1cc(C)c(Cl)cc1OC
inactive: growth inhibition [1] -8.55% | growth inhibition [2] -0.98% | viability increase [3] -2.98% | viability [4] 84.5% | viability [5] 75.7% | inhibition [6] 2.17% | RAM network inhibition [7] 5.3%

CC(=O)c1cccc(NC(=O)c2cnn3ccccc23)c1
inactive: growth inhibition [1] -8.43% | growth inhibition [2] -17.2% | viability increase [3] -2.54% | viability [4] 95.5% | viability [5] 84.4% | inhibition [6] 1.73% | RAM network inhibition [7] 4.75%

CCn1c(CNC(=O)C(C)(C)C)nc2ccccc21
inactive: growth inhibition [1] -13.2% | growth inhibition [2] -10.8% | viability increase [3] -1.1% | viability [4] 104% | viability [5] 101% | inhibition [6] 1.73% | RAM network inhibition [7] 1.9%

Cc1cc(C)c(C)c(S(=O)(=O)Nc2ccccc2C(=O)NCCCn2ccnc2)c1C
inactive: growth inhibition [1] -28% | growth inhibition [2] 12.5% | viability increase [3] -5.57% | viability [4] 70.2% | inhibition [6] 0.75% | RAM network inhibition [7] 0.27%

CN(C)/C=N/c1c(C#N)cnn1-c1nc2ccccc2s1
inactive: growth inhibition [1] -9.66% | growth inhibition [2] 6.79% | viability increase [3] -3.38% | viability [4] 102% | inhibition [6] 1.28% | RAM network inhibition [7] 4.53%

CSc1nc(N(CCO)CCO)c2sc3nc(-c4ccco4)c4c(c3c2n1)CCC4
inactive: growth inhibition [1] -1.82% | growth inhibition [2] 8.15% | viability increase [3] -4.84% | viability [4] 93.9% | inhibition [6] 2.71% | RAM network inhibition [7] 8.3%

O=C(CSc1oc(-c2ccc(F)cc2)nc1S(=O)(=O)c1ccccc1)NCC1CCCO1 (configuration not stated)
inactive: growth inhibition [1] -15.8% | growth inhibition [2] 4.17% | viability increase [3] -5.58% | viability [4] 90.8% | inhibition [6] 2.46% | RAM network inhibition [7] 6.86%

CCCc1nc(SCc2ccccn2)c2c(=O)n(C)c(=O)n(C)c2n1
inactive: growth inhibition [1] -3.14% | growth inhibition [2] -0.14% | viability increase [3] 1.81% | viability [4] 83.4% | viability [5] 85.4% | inhibition [6] 1.61% | RAM network inhibition [7] 5.45%

Cc1ccc(S(=O)(=O)CC(C)N2CCOCC2)c(S(=O)(=O)CC(C)N2CCOCC2)c1 (configuration not stated)
inactive: growth inhibition [1] -6.09% | growth inhibition [2] -0.82% | viability increase [3] 1.48% | viability [4] 97% | viability [5] 94.4% | inhibition [6] 0.7% | RAM network inhibition [7] 1.89%

COc1cccc(-c2nn(C)c3sc(C(=O)NCc4ccc5c(c4)OCO5)cc23)c1
inactive: growth inhibition [1] 2.61% | growth inhibition [2] 9.31% | viability increase [3] -2.08% | viability [4] 92.6% | viability [5] 82.7% | inhibition [6] 4.3% | RAM network inhibition [7] 12.7%

CCN1C(=S)SC(=O)C1=C1C=C(C)OC(C)=C1
inactive: growth inhibition [1] -11% | growth inhibition [2] 14.9% | viability increase [3] -3.02% | viability [4] 91.9% | inhibition [6] 2.55% | RAM network inhibition [7] 5.1%

Cc1cc(C)cc(N(CC(=O)N2CCN(Cc3ccccc3)CC2)S(=O)(=O)c2c(C)noc2C)c1
inactive: growth inhibition [1] -13.5% | growth inhibition [2] -29.5% | viability increase [3] -4.22% | viability [4] 101% | viability [5] 96.9% | inhibition [6] 1.84% | RAM network inhibition [7] 3.45%

COc1ccc(Cl)cc1Nc1cc(C)nc2nc(C)nn12
inactive: growth inhibition [1] -5.01% | growth inhibition [2] -6.77% | viability increase [3] -3.12% | viability [4] 103% | viability [5] 94.8% | inhibition [6] -0.515% | RAM network inhibition [7] 3.45%

Clc1ccccc1-c1ccc(/C=N/n2cnnc2)o1
inactive: growth inhibition [1] -1.67% | growth inhibition [2] 11.9% | viability increase [3] -1.41% | viability [4] 102% | viability [5] 95.1% | inhibition [6] 1.61% | RAM network inhibition [7] 4.98%
